# In the library only some 3.5% were active in any assay of this set; here they are far more common.
# MrgX1 allo act: allosterically activates human MrgX1 receptor signaling. Q96LB2. MrgX1-HEK293, Fluo-4 calcium flux, FDSS; stronger effect = higher value. B-score at 10 µM. 310,000 tested, 0.63% active. AID 588675;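 active = plate-corrected calcium response at least 3 library SD above typical, normal starting fluorescence, not activating the receptor alone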;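 note: compound read alongside a low EC10 to EC30 dose of BAM8-22 agonist; peak minus trough fluorescence over baseline measured at the second addition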
# Target sequence (Q96LB2 whole entry, looked up): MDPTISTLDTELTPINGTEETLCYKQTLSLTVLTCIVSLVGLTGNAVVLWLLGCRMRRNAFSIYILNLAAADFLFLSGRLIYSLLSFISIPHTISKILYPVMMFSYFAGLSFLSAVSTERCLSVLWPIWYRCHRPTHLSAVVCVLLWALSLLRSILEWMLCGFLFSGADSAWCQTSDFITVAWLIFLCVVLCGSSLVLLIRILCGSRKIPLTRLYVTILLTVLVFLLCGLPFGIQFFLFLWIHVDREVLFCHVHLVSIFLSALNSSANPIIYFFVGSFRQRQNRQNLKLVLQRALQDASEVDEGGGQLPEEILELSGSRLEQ
# RGS4 block: inhibitors of human RGS4. P49798. HEK293 M3R/RGS4 inducible, Fluo-4 calcium flux; stronger effect = higher value; triggered by carbachol at its EC20. B-score at 10 µM. 310,000 tested, 0.45% active. AID 463165;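 active = B-score, a plate-corrected calcium signal, over three deviations above library mean, with baseline fluorescence within five deviations of library mean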;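 note: RGS4 expression induced by doxycycline in cells with stable M3 receptor; B-score is computed from the integrated fluorescence ratio over baseline after carbachol; higher B-score means a larger calcium signal and so more RGS4 inhibition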
# Target sequence (P49798 whole entry, looked up): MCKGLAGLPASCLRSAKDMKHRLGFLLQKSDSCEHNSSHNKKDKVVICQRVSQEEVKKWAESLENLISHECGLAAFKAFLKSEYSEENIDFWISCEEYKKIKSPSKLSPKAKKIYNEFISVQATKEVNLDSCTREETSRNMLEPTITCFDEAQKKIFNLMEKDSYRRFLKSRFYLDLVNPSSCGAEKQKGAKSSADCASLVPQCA
# MrgX1 antag: antagonists of human MrgX1 receptor | Q96LB2 | MRGX1-HEK293 calcium flux, Fluo-4, BAM8-22 antagonism; stronger effect = lower value | B-score at 10 µM | 310,000 tested, 1.3% active;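 active = calcium-response B-score plate-corrected more than 3 library SD below zero, starting fluorescence within 5 deviations, no agonist response on first addition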;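 note: peak minus trough fluorescence over baseline after final BAM8-22 challenge near maximal dose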
# MrgX1 ag: agonists of human MrgX1 receptor. AID 588627. 310,000 tested, 0.44% active. B-score at 10 µM. Q96LB2. MrgX1-HEK293 cells, Fluo-4 calcium fluorescence, agonist mode; stronger effect = higher value;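 active = calcium response B-score plate-corrected fluorescence ratio at least 3 library SD, with starting fluorescence B-score inside 5 SD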
#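 Material – MrgX1-expressing HEK293 cells · Input – 15,000 cells seeded per well · Dosing – compound as first of three additions · Times – overnight seeding, then 1 h dark dye loading · Measured by – kinetic Fluo-4 NW fluorescence of intracellular calcium · Read-out – B-scored fluorescence response ratio · Benchmarks – positive and negative control wells on each plate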
# RGS4 pot: RGS4 potentiation or activation; HEK293 M3R/inducible RGS4, carbachol calcium flux Fluo4; stronger effect = lower value; B-score at 10 µM; 310,000 tested, 0.92% active;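 active = B-score of the integrated calcium signal more than 4 SD below the library mean, with starting fluorescence not abnormally high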;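 note: negative B-score means reduced calcium response which marks RGS4 activation or potentiation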
#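 Reagent: ECmax carbachol challenge; Test system: M3R-expressing HEK293 line, RGS4 induced by doxycycline; Schedule: overnight RGS4 induction, 30 min dye load 37 °C, 20 min compound RT; Detection: calcium dye Fluo4 fluorescence; Read-out: Agonist-evoked peak-minus-minimum fluorescence over baseline, integrated ratio, B score.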
# MrgX1 ant reconf: confirmation of human MrgX1 receptor antagonists; shares compounds with MrgX1 antag; MrgX1-HEK293, BAM8-22 calcium flux, Fluo-4; stronger effect = lower value; remaining BAM8-22 calcium response % of control (stronger effect = lower value), % at 10 µM; 2,300 tested, 19% active; AID 602420;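 active = remaining agonist calcium response no higher than 100% minus 3 SD of agonist-only control wells, with starting fluorescence near control levels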;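 note: agonist BAM8-22 given at a near maximal EC90 to ECmax level; peak minus minimum fluorescence divided by baseline after agonist addition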
# HEK293 Ca flux: MrgX1 antagonist counter-screen hit in parental HEK293 cells | shares compounds with MrgX1 antag | Fluo-4 calcium fluorescence, FDSS | fluorescence ratio F(max-min)/F0 at 10 µM | 4,000 tested, 2% active | AID 624111;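 active = duplicate-averaged calcium fluorescence ratio at least three times the standard deviation of buffer wells, a nonspecific response in parental cells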
# HEK293 Ca counter: activity in parental HEK293 cells without MrgX1; shares compounds with MrgX1 antag; parental HEK293 calcium flux, Fluo-4 fluorescence ratio; stronger effect = higher value; fluorescence ratio F(max-min)/F0 at 10 µM; 4,000 tested, 0.4% active; AID 624114;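 active = calcium fluorescence ratio, averaged over duplicates, at least 3 SD of the buffer-well ratio, meaning a nonspecific response in receptor-free cells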;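 note: untransfected parental HEK293 lacking MrgX1 used as counterscreen for MrgX1 allosteric activators; fluorescence change taken during the second addition on a kinetic imager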
# HEK293 Ca cntr2: activity in parental HEK293 cells lacking MrgX1 receptor; shares compounds with MrgX1 antag; Fluo-4 calcium fluorescence (FDSS); stronger effect = higher value; fluorescence ratio F(max-min)/F0 at 10 µM; 4,000 tested, 8.7% active;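 active = calcium fluorescence ratio at least three times the spread of buffer wells, meaning a non-specific response in parental cells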
# The depositor's hits bear a star; i = inactive; · = not tested or not shown.
SMILES,MrgX1 allo act,RGS4 block,MrgX1 antag,MrgX1 ag,RGS4 pot,MrgX1 ant reconf,HEK293 Ca flux,HEK293 Ca counter,HEK293 Ca cntr2
COc1cc(/C=C2/C(=N)N3N=C(C(C)C)SC3=NC2=O)ccc1OS(=O)(=O)c1ccccc1,i,i,i,i,i,·,·,·,·
Cn1cnc2c(=O)[nH]cc([N+](=O)[O-])c21,i,i,i,i,i,·,·,·,·
COc1ccc(SCCc2nnc(-c3ccccc3)o2)cc1,i,i,-7.8*,i,i,i,i,i,i
CN(/N=C\c1ccc(O)c(O)c1)c1nc(-c2ccccc2)cc(-c2ccccc2)n1,i,i,i,i,i,·,·,·,·
Cn1c(CC(=O)Nc2ccccc2F)nnc1SCC(=O)NC1=NCCS1,i,i,i,i,i,·,·,·,·
CN1CCN(CCCNC(=O)c2ccc(/C=C3\Sc4ccccc4N(Cc4ccccc4F)C3=O)cc2)CC1,·,i,·,·,i,·,·,·,·
CCOC(=O)c1ccccc1NC(=O)COC(=O)C1CCN(S(=O)(=O)c2ccccc2C(=O)OC)CC1,i,i,-11*,i,i,i,i,i,i
Cc1ccc(C(C(=O)NC2CCCC2)N(Cc2ccc(F)cc2)C(=O)c2csnn2)o1 (stereo unspecified),i,i,-4.6*,i,i,i,i,i,i
O=C(Nc1ccccc1F)c1ccc(CSc2ccccc2)o1,i,i,i,i,i,·,·,·,·
Cc1cc(N=Cc2c(O)ccc3ccccc23)no1,i,i,i,i,i,·,·,·,·
CC(=O)c1ccc(NC(=O)C(C)NCc2ccccc2Cl)cc1 (stereo unspecified),i,i,-6.2*,i,i,i,i,i,i
Cc1cc(N(C)C)c(C#N)c(N2CCCCC2)n1,i,i,i,i,i,·,·,·,·
O=C(c1cccc(-n2cccc2)c1)N1CCN(S(=O)(=O)c2c(F)cccc2F)CC1,i,i,-6.1*,i,i,i,i,i,i
Cc1ccc2oc(C(=O)Nc3nnc(C)s3)c(C)c2c1,i,i,-4.7*,i,i,i,i,i,i
CCS(=O)(=O)N1CCN(c2ccc(S(=O)(=O)N3CCOCC3)cc2)CC1,i,i,i,i,i,·,·,·,·
COc1ccc(OCc2nc3ccc(S(=O)(=O)Nc4ccccc4Cl)cc3[nH]2)cc1,i,i,-6.1*,i,i,i,i,i,i
COc1ccc(NC(=O)CN(C)C(=O)c2ccc(-c3ccccc3Cl)o2)cc1,i,i,-4.7*,i,i,i,i,i,i
Cc1ccc(C(=O)Nc2ccncc2)cc1S(=O)(=O)N1CCOCC1,i,i,-4.6*,i,i,i,i,i,64*
Cc1ccc(C(c2nnnn2Cc2cccs2)N2CCN(C(=O)c3ccco3)CC2)cc1 (stereo unspecified),i,i,i,i,i,·,·,·,·
Cc1ccc(S(=O)(=O)N(CC(=O)NC2CC2)c2ccc(C)c(Cl)c2)cc1,i,i,-5*,i,i,i,i,i,i
O=C(CN(Cc1ccccc1Cl)C(=O)c1csnn1)NCCc1ccccc1,i,i,i,i,i,·,·,·,·
CSc1ccccc1NC(=O)CN(C1CCCCC1)S(C)(=O)=O,i,i,i,i,i,·,·,·,·
Cc1cc(C)cc(-c2nnc(SCC(=O)N3CCN(C(=O)c4ccco4)CC3)o2)c1,i,i,-6.3*,i,i,i,i,i,i
CCCCOc1ccc(NC(=O)CSc2cccc3cccnc23)cc1,i,i,-6.7*,i,i,i,i,i,i
CCn1c(SCC(=O)N(C(C)C)C(C)C)nnc1-c1cc2ccccc2cc1O,i,i,-6.2*,i,i,i,i,i,i
SMILES,MrgX1 allo act,RGS4 block,MrgX1 antag,MrgX1 ag,RGS4 pot,MrgX1 ant reconf,HEK293 Ca flux,HEK293 Ca counter,HEK293 Ca cntr2
COC(=O)C1=C(C)NC(=O)C1(NC(=O)c1cccnc1)C(F)(F)F (stereo unspecified),i,i,i,i,i,·,·,·,·
CCCC(=O)Nc1ccccc1N1CCN(C(=O)C(C)C)CC1,i,i,-5.2*,i,i,i,i,i,i
COc1ccc(CN2C3CCCC2CC(NC(=O)Nc2cccc(C)c2)C3)cc1 (stereo unspecified),i,i,-7.9*,i,i,72%*,i,i,i
C=CCn1c(SCc2nc3cc(C(=O)OC)ccc3c(=O)[nH]2)nc2sc(CC)cc2c1=O,i,i,-4.8*,i,i,i,i,i,i
CC(C)C(=O)Nc1cc(C(F)(F)F)ccc1N1CCOCC1,i,i,-5*,i,i,76%*,i,i,i
O=C(CCNC(=O)c1ccc(Cl)cc1)NCc1cccc(C(F)(F)F)c1,i,i,-10*,i,i,i,i,i,i
Cc1ccc(C2(CC(=O)O)CCOC(C)(C)C2)cc1 (stereo unspecified),i,i,i,i,i,·,·,·,·
CCc1cc(=O)[nH]c(SCc2cccnc2)n1,i,i,i,i,i,·,·,·,·
S=c1nc(-c2ccccc2Br)[nH][nH]1,i,i,-6.1*,i,i,i,i,i,i
CCC(=O)Nc1c(C(=O)N2CCN(c3ccccn3)CC2)cnn1-c1ccc(C)cc1,i,i,-7.5*,i,i,i,i,i,i
CCOC(=O)Cn1c(=O)cc(C)c2ccccc21,i,i,-8.5*,i,i,i,i,i,i
N#Cc1ccc(-c2nc3cc(Cl)ccc3c(=O)n2O)cc1,i,i,i,i,i,·,·,·,·
O=C(O)c1ccc(-c2nnn(Cc3cccc(C(F)(F)F)c3)n2)cc1,i,i,i,i,i,·,·,·,·
CCCc1cc(C(=O)Nc2cccc3ccccc23)n(C)n1,i,i,i,i,i,·,·,·,·
CCOc1ccc(S(=O)(=O)N(CC)CC(=O)N2CCOCC2)cc1C,i,i,i,i,i,·,·,·,·
